The source made the active and inactive calls. No cut-off for these calls is given here.
Tests used:
[1] = target: T1, Calpain-1 catalytic subunit (Homo sapiens) (UniProt P07384); experiment: Inhibition of human calpain 1 at 100 uM
T1 sequence (whole entry): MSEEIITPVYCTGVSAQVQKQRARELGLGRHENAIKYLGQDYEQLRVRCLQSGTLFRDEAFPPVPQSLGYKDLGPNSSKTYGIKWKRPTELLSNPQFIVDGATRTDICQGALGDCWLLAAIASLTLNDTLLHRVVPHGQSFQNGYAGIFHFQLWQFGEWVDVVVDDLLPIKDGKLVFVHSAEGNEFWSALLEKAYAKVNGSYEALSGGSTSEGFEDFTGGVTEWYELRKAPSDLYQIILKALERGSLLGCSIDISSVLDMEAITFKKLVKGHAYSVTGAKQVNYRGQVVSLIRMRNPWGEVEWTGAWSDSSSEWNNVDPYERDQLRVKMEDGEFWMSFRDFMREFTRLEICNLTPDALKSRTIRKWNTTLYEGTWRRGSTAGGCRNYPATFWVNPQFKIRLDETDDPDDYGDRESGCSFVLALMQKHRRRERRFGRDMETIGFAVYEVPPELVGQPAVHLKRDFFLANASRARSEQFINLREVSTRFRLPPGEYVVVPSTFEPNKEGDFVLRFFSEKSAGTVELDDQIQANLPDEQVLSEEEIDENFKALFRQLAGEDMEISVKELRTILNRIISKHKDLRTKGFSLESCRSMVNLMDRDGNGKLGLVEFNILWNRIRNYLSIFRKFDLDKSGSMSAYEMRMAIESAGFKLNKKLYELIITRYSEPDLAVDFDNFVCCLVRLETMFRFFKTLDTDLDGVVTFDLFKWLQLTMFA

Trypsin (Homo sapiens) = Trypsin (Homo sapiens) (UniProt P07477+P07478+P35030); experiment: Inhibition of human trypsin at 100 uM; type: protein assay
[2] = target: T2, Coagulation factor XII (Homo sapiens) (UniProt P00748); experiment: Inhibition of human coagulation factor beta 12a at 100 uM
T2 sequence (whole entry): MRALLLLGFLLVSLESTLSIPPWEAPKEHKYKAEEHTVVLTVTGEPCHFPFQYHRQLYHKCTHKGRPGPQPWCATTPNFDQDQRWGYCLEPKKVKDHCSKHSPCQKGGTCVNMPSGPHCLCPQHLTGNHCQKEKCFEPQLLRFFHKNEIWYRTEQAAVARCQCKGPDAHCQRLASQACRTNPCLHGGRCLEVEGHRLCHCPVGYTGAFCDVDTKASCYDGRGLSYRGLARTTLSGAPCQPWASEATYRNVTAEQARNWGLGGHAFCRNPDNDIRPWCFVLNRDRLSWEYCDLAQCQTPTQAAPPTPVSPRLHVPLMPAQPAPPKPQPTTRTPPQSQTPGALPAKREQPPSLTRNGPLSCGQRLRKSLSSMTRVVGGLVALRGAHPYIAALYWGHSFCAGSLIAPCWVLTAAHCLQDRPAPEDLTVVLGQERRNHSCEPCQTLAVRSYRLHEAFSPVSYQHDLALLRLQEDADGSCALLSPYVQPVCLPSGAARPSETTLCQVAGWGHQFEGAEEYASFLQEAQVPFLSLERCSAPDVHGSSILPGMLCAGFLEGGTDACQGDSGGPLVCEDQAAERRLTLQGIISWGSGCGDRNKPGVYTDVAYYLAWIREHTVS

[3] = Inhibition of chymotrypsin-like activity of human 20s proteasome beta-1 subunit in human erythrocyte assessed as hydrolysis of Ac-WLA-AMC fluorogenic substrate
[4] = Binding affinity to chymotrypsin-like activity of 20S proteasome
[5] = target: Plasminogen (Homo sapiens) (UniProt P00747); experiment: Inhibition of human plasmin at 100 uM
Chain of Plasminogen (Homo sapiens) (P00747 97-580 limits assumed): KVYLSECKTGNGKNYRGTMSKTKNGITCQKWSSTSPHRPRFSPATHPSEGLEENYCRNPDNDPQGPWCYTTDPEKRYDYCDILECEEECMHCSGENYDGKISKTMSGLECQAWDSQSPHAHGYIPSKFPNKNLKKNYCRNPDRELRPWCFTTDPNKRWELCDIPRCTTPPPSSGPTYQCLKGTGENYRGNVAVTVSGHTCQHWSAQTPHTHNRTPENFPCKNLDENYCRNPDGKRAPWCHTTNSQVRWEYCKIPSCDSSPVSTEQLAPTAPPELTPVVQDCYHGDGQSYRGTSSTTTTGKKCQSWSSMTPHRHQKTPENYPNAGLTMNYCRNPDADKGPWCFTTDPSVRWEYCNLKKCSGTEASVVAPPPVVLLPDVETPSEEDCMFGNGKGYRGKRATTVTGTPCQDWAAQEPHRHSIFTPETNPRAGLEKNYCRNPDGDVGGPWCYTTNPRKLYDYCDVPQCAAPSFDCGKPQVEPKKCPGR
Chain of Plasminogen (Homo sapiens) (P00747 581-810 limits assumed): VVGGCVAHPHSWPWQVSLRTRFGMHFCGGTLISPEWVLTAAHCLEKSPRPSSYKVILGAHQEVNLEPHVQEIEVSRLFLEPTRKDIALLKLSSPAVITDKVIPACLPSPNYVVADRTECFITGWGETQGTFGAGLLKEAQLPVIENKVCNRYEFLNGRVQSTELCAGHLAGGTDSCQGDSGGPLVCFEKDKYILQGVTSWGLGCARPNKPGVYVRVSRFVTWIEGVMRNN

[6] = target: Tissue-type plasminogen activator (Homo sapiens) (UniProt P00750); experiment: Inhibition of tissue plasminogen activator at 100 uM
Chain of Tissue-type plasminogen activator (Homo sapiens) (P00750 36-562 limits assumed): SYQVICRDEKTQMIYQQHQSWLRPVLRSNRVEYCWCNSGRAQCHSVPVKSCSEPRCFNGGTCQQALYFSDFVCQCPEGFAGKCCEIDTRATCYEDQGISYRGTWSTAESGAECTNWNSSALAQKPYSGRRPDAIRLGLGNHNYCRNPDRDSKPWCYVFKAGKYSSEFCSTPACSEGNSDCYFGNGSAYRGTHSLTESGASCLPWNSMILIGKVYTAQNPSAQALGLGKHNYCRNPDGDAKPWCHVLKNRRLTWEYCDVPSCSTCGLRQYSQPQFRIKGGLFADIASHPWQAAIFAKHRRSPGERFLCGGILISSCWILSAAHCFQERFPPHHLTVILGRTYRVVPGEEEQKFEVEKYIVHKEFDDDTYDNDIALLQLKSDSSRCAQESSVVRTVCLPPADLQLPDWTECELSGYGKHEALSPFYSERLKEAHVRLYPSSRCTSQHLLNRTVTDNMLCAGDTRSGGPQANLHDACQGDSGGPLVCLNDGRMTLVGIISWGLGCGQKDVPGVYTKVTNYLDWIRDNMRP

HEK293 = experiment: (§1) Inhibition of TNF-alpha-induced NF-kappaB activation in human HEK293 cells after 3 hrs by luciferase reporter gene assay; type: cell-based; design: concentration or dose not given beside the values; details: dose or concentration not given here
Outline: (§2)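 NF-κB-luciferase reporter in HEK293 cells (10,000 per well). Cells were pre-incubated with compound for 1 h, then stimulated with 10 ng/ml TNF-α for 3 h with compound still present. IC50 and percentage inhibition were reported as means of at least three independent experiments.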

[7] = as §1; type: cell-based; details: HEK293, 3 h; outline: as §2
[8] = Cytotoxicity against human Calu6 cells assessed as cellular ATP level after 72 hrs by luminescence-based ATPlite assay; type: cell-based, Calu-6; details: read-out: LC50
Outline: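 Calu6 cells, 2000 per well, incubated with compound for 72 h. Viability read as cellular ATP by luminescence (ATPlite). Values are means of at least three independent experiments.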

Homo sapiens [9] = species: Homo sapiens; experiment: Inhibition of human chymotrypsin at 100 uM
[10] = target: Prothrombin (Homo sapiens) (UniProt P00734); experiment: Inhibition of human thrombin at 100 uM
[11] = target: Procathepsin L (Homo sapiens) (UniProt P07711); experiment: Inhibition of human cathepsin L at 100uM
Chain of Procathepsin L (Homo sapiens) (P07711 114-333 limits assumed): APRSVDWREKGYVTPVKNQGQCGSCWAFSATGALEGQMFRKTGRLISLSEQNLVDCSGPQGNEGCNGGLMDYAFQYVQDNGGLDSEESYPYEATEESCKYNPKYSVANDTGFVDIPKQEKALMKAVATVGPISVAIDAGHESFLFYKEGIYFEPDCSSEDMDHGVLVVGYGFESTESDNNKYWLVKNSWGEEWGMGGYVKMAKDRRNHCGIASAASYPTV

[12] = Inhibition of chymotrypsin-like activity of human 20s proteasome beta2 subunit in human erythrocyte assessed as hydrolysis of Ac-WLA-AMC fluorogenic substrate
Homo sapiens [13] = species: Homo sapiens; experiment: Inhibition of human elastase at 100 uM
[14] = target: Cathepsin B (Homo sapiens) (UniProt P07858); experiment: Inhibition of human cathepsin B at 100uM
[15] = Inhibition of chymotrypsin-like activity of human 20s proteasome beta5 subunit in human erythrocyte assessed as hydrolysis of Ac-WLA-AMC fluorogenic substrate

With CC(C)C[C@H](NC(=O)[C@H](Cc1ccccc1)NC(=O)c1cnccn1)B(O)O [BORTEZOMIB] the inhibition [1] was “Active”, the inhibition (Trypsin (Homo sapiens)) was “Active” and the inhibition [2] was “Active”. For the same compound, the IC50 [3] was over 20 µM, the Ki [4] was 0.55 nM and the inhibition [5] was “Active”. The inhibition [6] was “Active”, the inhibition (HEK293) was 100% and the IC50 [7] was 10 nM. The CC50 at 72 h [8] was 6.1 nM, the inhibition (Homo sapiens [9]) was “Active” and the inhibition [10] was “Active”. For the same compound, the inhibition [11] was “Active”, the IC50 [12] was over 20 µM and the inhibition (Homo sapiens [13]) was “Active”. The inhibition [14] was “Active”.
In the case of Cc1ccc(CNC(=O)[C@H](CCc2ccccc2)NC(=O)[C@H](CCc2ccccc2)NC(=O)[C@H](CCc2ccccc2)NC(=O)c2cnc(C)cn2)cc1, the inhibition [1] is reported as “Active”, the inhibition (Trypsin (Homo sapiens)) is reported as “Active” and the inhibition [2] is reported as “Active”. For the same compound, the IC50 [3] was over 20 µM, the inhibition [5] was “Active” and the inhibition [6] was “Active”. For the same compound, the inhibition (HEK293) was 79%, the IC50 [7] was 47 nM and the CC50 at 72 h [8] was 140 nM. For the same compound, the inhibition (Homo sapiens [9]) was “Active”, the inhibition [10] was “Active” and the inhibition [11] was “Active”. The IC50 [12] was over 20 µM, the IC50 [15] was 16 nM and the inhibition (Homo sapiens [13]) was “Active”. The inhibition [14] was “Active”.
